Bioassay records (PubChem)
A selection: hits, their analogues and other compounds. The true share with any hit is near 2.2%.
Ba/F3 V617F tox: reduced viability of JAK2V617F-dependent Ba/F3 cells, primary screen, JAK2V617F inhibitor project, cell-based, Ba/F3 EpoR-JAK2V617F, luminescence; 220,000 tested, 1.1% active; inhibition, % at 5.6 µM; ATP luminescence; AID 1446, 2008;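 active means inhibition above the campaign mean plus 3 SD over all tested compounds, cut at about 24% in these data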;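 further: cytokine-independent growth of Ba/F3 cells driven by EpoR plus mutant JAK2; 0% = DMSO-treated cells and 100% = JAK inhibitor I control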
BaF3 tox: parental Ba/F3 cell viability inhibition, counter-screen for JAK2V617F inhibitor project, murine pro-B, CellTiter-Glo luminescence | AID 1486, 2009 | 220,000 tested, 1.1% active | inhibition, % at 5.6 µM | CellTiter-Glo ATP luminescence;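 active means inhibition above a per-campaign cutoff, the mean inhibition of all tested compounds plus 3 SD, cut at about 27% in these data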;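 further: 0% = DMSO wells and 100% = JAK Inhibitor I control wells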
MT stabilizer: microtubule stabilizers in HeLa cells, primary screen, imaging, high-content imaging | HeLa tubulin immunostaining HCS, 24 h; share of cells brighter than vehicle mean+2SD | % tubulin-high responders, % at 10 µM | 200,000 tested, 0.83% active | AID 2205, 2009;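 active means plate Z-score above 3 for both tubulin-high and condensed-nucleus cell shares, with cell loss under 80%, at 10 µM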;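 further: anti alpha tubulin signal scored within the nucleus-defined area of each cell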
IEC-6 tox: cytotoxicity in IEC-6 intestinal epithelial cells, primary screen, cytotoxicity control for KLF5 inhibitor project, cell-based, luminescence; IEC-6 cytotoxicity, luminescence viability; inhibition, % at 5 µM; 290,000 tested, 0.78% active;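 further: 0% = plate median of test compound wells and 100% = cytotoxic reference compound wells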
b-catenin transl: modulators of beta-catenin nuclear translocation, primary screen, imaging, HeLa cells, immunofluorescence, high-content. nuclear translocation activity, % at 5 µM. 190,000 tested, 0.3% active;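 active means nuclear translocation activity above 50% at 5 µM, with a well cell count of 50 or more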;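 further: per-cell ratio of nuclear to cytoplasmic median beta-catenin stain intensity; plate controls were DMSO negative control for no effect and GSK-3 inhibitor IX positive control for full effect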
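System: HeLa cells, endogenous beta-catenin; compound dosing: 5 µM primary single dose, 0.1% DMSO, 0.02–20 µM confirmation series; incubation: 24 h compound exposure at 37°C, 5% CO2; signal: beta-catenin immunofluorescence imaging with DAPI; evaluation: % activation, nuclear-to-cytoplasmic median beta-catenin signal ratio per cell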
APP 5UTR inh: inhibitors of APP translation via 5'UTR reporter, primary screen, APP 5'UTR luciferase, SH-SY5Y cells | SH-SY5Y APP 5'UTR-luciferase reporter, luminescence | inhibition, % at 2 µM | 190,000 tested, 0.82% active | AID 1285, 2008;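 active means inhibition above a set limit, derived from the sample mean plus 3 SD, cut at about 45% in these data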
IEC-6 tox confirm: cytotoxic compounds in IEC-6 epithelial cells, confirmation, cytotoxicity control, cell-based, luminescence | shares compounds with IEC-6 tox | IEC-6 rat intestinal epithelial viability | inhibition, % at 5 µM | 1,900 tested, 63% active | AID 1907, 2009;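 further: 0% = vehicle and 100% = reference cytotoxic drug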
The depositor's hits bear a star. Unless noted, no stated cut-off is given here; in the data, active means inhibition above about 22%; inactive means the rest.

Screening CCCCn1c(O)c(/C(C)=N/NC(=O)Nc2ccccc2)c(=O)[nH]c1=O returned Ba/F3 V617F tox -3, BaF3 tox 1, IEC-6 tox -3 and b-catenin transl -1.
`CN(C)P(=NC(=S)c1cccn1C)(N(C)C)N(C)C` gave Ba/F3 V617F tox -2, BaF3 tox 5, MT stabilizer 5, IEC-6 tox -2, b-catenin transl 0 and APP 5UTR inh 7.
`COC(=O)C[C@]1(C(=O)OC)CN(C#N)N(c2ccc(Cl)cc2)C12c1ccccc1-c1ccccc12` gave Ba/F3 V617F tox 98*, BaF3 tox 97*, MT stabilizer 44, IEC-6 tox 101*, b-catenin transl 0, APP 5UTR inh 96* and IEC-6 tox confirm 93*.
Screening COc1ccc(CNCCc2c(C)[nH]c3ccc(OC(F)(F)F)cc23)c(OC)c1 returned IEC-6 tox 38* and IEC-6 tox confirm 22*.
`Cc1cccc(-n2c(O)c(/C=C3/C(c4ccccc4)=Nc4ccccc43)c(=O)[nH]c2=O)c1` gave Ba/F3 V617F tox 82*, BaF3 tox 74*, IEC-6 tox 70*, b-catenin transl 52* and IEC-6 tox confirm 58*.
